# Source: ChEMBL document CHEMBL4049426, “Identification of the Clinical Candidate (R)-(1-(4-Fluorophenyl)-6-((1-methyl-1H-pyrazol-4-yl)sulfonyl)-4,4a,5,6,7,8-hexahydro-1H-pyrazolo[3,4-g]isoquinolin-4a-yl)(4-(trifluoromethyl)pyridin-2-yl)methanone (CORT125134): A Selective Glucocorticoid Receptor (GR) Antagonist” (J Med Chem, 2017)
# pEC50, pIC50: −log10 of the molar value.
# How the values were obtained:
# [1] = AUC in Sprague-Dawley CD-1 rat plasma at 3 mg/kg, po administered as cassette dose via gavage measured up to 24 hrs by LC/MS analysis; type: ADME, organism-based; design: time < 24 hr, dose 3 mg/kg, route oral
# Summary of the method: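 Three male Sprague Dawley CD-1 rats (220-250g) with jugular vein catheters; three test compounds plus a reference dosed together by oral gavage, 3mg/kg each, in DMSO:0.5% methylcellulose 10:90 (0.6mg/mL per compound), 5mL/kg. Plasma sampled pre-dose and at 0.25, 0.5, 1, 2, 4, 6, 8, 24 h; LC/MS.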
# [2] = Oral bioavailability in Sprague-Dawley CD-1 rat plasma at 5 mg/kg administered through gavage measured up to 24 hrs by LC/MS analysis; type: ADME, organism-based
# Summary of the method: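 Jugular-catheterized male Sprague Dawley CD-1 rats (220-250g). Oral arm: five rats, 5mg/kg gavage, 1mg/mL in DMSO:0.5% methylcellulose 10:90, 5mL/kg, sampled pre-dose and 0.25-24 h. i.v. arm: three rats, 1mg/kg, 0.5mg/mL in DMSO:PEG400:propylene glycol 10:45:45, sampled pre-dose and 0.08-24 h. Plasma by LC/MS.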
# [3] = AUC in monkey plasma at 20 mg/kg, po measured up to 24 hrs by LC/MS analysis; type: ADME, organism-based, Macaca mulatta; design: dose 20 mg/kg, time < 24 hr, route oral; conditions: rhesus monkey
# Summary of the method: (§1)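 Monkey i.v./p.o. study: oral 20mg/kg in 10% DMSO, 0.1% Tween 80, 0.5% hydroxypropylmethylcellulose in water; i.v. dose 1mg/kg.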
# [4] = Oral bioavailability in monkey plasma at 20 mg/kg measured up to 24 hrs by LC/MS analysis; type: ADME, organism-based, Macaca mulatta; conditions: rhesus monkey; summary of the method: as §1
# Macaca mulatta = species: Macaca mulatta; assay: Agonist activity at monkey glucocorticoid receptor in primary hepatocytes assessed as induction of tyrosine amino transferase activity measured after 20 hrs; type: cell-based
# [5] = target: T1, Glucocorticoid receptor (Rattus norvegicus) (UniProt P06536); assay: (§2) Agonist activity at rat glucocorticoid receptor in primary hepatocytes assessed as induction of tyrosine amino transferase activity measured after 20 hrs; type: cell-based
# T1 sequence (whole entry): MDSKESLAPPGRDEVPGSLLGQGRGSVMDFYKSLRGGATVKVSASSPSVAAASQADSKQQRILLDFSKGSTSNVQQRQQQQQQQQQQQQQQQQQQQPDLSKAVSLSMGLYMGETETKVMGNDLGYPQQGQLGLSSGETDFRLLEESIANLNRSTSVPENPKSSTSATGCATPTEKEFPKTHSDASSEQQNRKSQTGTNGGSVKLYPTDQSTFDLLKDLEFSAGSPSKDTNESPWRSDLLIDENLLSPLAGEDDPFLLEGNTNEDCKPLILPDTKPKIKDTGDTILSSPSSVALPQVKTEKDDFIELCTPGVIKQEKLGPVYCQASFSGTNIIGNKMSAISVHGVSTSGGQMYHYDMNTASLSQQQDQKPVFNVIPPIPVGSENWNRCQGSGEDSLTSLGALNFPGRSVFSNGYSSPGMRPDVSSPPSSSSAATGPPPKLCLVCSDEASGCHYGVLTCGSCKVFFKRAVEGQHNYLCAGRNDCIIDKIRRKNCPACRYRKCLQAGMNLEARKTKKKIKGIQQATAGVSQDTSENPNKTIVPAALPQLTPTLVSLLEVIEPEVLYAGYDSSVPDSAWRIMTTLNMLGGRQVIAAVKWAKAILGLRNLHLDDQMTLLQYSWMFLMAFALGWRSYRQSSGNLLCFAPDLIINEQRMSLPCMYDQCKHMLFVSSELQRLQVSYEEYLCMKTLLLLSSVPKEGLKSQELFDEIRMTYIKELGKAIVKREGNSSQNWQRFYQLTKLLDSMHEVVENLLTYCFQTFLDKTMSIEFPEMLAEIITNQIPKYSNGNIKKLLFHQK
# Glucocorticoid receptor = target: T2, Glucocorticoid receptor (Rattus norvegicus, UniProt P06536); assay: as §2; type: cell-based
# T2 sequence (P06536 whole entry): T1 sequence (whole entry)
# [6] = Protein binding in rat plasma; type: ADME, cell-free; conditions: read-out: PPB (converted)
# [7] = Protein binding in monkey plasma; type: ADME, cell-free, Macaca mulatta; conditions: rhesus monkey, read-out: PPB (converted)
# Cytochrome P450 1A2 [8] = target: T3, Cytochrome P450 1A2 (Homo sapiens, UniProt P05177); assay: Inhibition of CYP1A2 (unknown origin); type: ADME
# T3 sequence (P05177 whole entry): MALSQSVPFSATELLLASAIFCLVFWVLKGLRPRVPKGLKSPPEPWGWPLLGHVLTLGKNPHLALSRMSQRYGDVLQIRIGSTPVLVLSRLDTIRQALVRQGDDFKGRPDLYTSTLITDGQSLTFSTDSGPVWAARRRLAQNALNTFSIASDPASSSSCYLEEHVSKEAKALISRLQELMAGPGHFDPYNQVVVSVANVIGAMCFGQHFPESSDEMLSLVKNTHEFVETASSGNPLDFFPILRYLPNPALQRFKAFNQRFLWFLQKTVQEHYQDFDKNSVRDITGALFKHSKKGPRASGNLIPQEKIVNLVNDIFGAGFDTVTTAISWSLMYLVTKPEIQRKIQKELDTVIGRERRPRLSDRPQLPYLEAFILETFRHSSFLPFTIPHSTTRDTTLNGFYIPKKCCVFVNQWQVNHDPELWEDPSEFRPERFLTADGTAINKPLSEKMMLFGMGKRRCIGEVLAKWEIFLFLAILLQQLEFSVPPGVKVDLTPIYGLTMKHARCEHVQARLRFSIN
# Cytochrome P450 3A4 [9] = target: T4, Cytochrome P450 3A4 (Homo sapiens, UniProt P08684); assay: Inhibition of CYP3A4 (unknown origin); type: ADME
# T4 sequence (P08684 whole entry): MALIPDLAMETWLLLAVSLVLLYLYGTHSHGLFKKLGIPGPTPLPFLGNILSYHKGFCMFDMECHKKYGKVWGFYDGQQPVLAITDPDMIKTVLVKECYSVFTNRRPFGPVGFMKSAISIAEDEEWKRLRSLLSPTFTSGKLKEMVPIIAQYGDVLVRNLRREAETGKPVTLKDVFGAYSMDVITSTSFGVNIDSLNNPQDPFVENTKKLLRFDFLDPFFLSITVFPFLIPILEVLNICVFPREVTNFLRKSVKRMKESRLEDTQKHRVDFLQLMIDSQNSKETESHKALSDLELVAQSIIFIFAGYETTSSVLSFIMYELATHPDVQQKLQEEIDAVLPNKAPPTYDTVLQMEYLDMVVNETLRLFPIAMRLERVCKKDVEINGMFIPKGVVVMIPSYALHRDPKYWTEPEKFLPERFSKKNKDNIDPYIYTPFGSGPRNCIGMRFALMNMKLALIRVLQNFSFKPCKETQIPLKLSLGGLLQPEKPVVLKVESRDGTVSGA
# Cytochrome P450 2B6 = target: T5, Cytochrome P450 2B6 (Homo sapiens, UniProt P20813); assay: Time-dependent inhibition of CYP2B6 (unknown origin); type: ADME
# T5 sequence (P20813 whole entry): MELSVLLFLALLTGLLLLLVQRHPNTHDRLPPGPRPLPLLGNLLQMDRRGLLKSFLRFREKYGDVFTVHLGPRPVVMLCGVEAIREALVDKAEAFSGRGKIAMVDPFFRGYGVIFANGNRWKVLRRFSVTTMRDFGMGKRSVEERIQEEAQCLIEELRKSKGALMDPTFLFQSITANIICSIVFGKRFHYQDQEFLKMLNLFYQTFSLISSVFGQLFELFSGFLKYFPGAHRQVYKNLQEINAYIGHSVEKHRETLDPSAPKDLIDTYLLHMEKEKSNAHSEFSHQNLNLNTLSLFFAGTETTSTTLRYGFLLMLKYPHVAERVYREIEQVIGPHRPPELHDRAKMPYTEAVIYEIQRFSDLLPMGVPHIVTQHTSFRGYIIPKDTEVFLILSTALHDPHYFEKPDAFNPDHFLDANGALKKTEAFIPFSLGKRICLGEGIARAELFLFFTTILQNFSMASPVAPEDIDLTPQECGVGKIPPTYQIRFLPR
# Cytochrome P450 3A4 [10] = target: T4, Cytochrome P450 3A4; assay: Time-dependent inhibition of CYP3A4 (unknown origin); type: ADME
# Cytochrome P450 1A2 [11] = target: T3, Cytochrome P450 1A2; assay: Induction of CYP1A2 in human hepatocytes; type: ADME, cell-based
smiles,measurement,setting,value
Cn1cc(S(=O)(=O)N2CCC3=Cc4c(cnn4-c4ccc(F)cc4)C[C@]3(C(=O)c3cc(C(F)(F)F)ccn3)C2)cn1 [RELACORILANT],AUC at 24 h,[1],1220 ng·h/mL
same,bioavailability,[2],89%
same,AUC at 24 h,[3],11700 ng·h/mL
same,bioavailability,[4],88%
same,Emax,Macaca mulatta,0%
same,Emax,[5],22%
same,pEC50,Glucocorticoid receptor,< 5.00
same,fraction unbound,[6],0.003
same,fraction unbound,[7],0.011
same,pIC50,Cytochrome P450 1A2 [8],< 5.00
same,pIC50,Cytochrome P450 3A4 [9],5.89
same,TDI,Cytochrome P450 2B6,Not Active
same,TDI,Cytochrome P450 3A4 [10],Not Active
same,Activity,Cytochrome P450 1A2 [11],Not Active
